Assay results collected from several papers.
Protocols differ between the studies behind these lines.
Target: Serine/threonine-protein kinase Sgk1 (SGK1, Homo sapiens, UniProt O00141)
Residues used in one study (O00141 1-431): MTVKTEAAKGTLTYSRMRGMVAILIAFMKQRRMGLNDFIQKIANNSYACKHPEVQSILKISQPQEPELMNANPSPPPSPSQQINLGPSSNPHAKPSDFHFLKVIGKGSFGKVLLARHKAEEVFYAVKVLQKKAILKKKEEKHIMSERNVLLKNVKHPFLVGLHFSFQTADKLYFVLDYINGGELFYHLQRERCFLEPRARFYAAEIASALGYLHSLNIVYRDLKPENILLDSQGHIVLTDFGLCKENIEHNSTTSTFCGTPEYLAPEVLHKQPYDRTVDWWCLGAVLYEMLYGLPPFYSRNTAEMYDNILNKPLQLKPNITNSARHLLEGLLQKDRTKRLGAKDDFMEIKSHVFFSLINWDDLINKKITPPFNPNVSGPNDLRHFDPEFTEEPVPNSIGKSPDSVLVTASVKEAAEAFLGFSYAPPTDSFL

Compound | read-out | mode | method | tested at | measurement | result
Nc1ncc(-c2nc(N3CCOCC3)nc(N3CCOCC3)n2)c(C(F)F)n1 | binding |  | competition with immobilised ligand | 10 µM | remaining binding | 77%
Cn1cc(-c2cc(F)cc(N3CCn4c(cc5c4CCCC5)C3=O)c2CO)cc(Nc2ccc(N3CCN(C4COC4)CC3)cn2)c1=O | enzyme activity | inhibitor |  | 0.1 µM | inhibition | 13%
CC(C)(C)c1cc(C=C(C#N)C#N)cc(Br)c1O | enzyme activity | inhibitor |  | 0.5 µM | remaining activity | 95.3%
N#CC1(c2ccccn2)CCN(Cc2cc(C(=O)O)c(=O)n3ccccc23)CC1 | cell-free assay |  | competition with immobilised ligand | 1 µM | remaining binding | 87%
COc1ncccc1-c1cnn2ccc(N3CCN(C(=O)OC(C)C)CC3)nc12 | binding |  | competition with immobilised ligand | 1 µM | remaining binding | 100%
Cn1cncc1[C@@](O)(COc1ccc(C#N)cc1-c1ccc(OC(F)(F)F)cc1)c1ccc(C#N)cc1 | cell-free assay |  | competition with immobilised ligand | 1 µM | remaining binding | 100%
O=c1[nH]c2ccccc2n1C1CCN(Cc2ccc(-c3[nH]c4cc5ncnc5cc4nc3-c3ccccc3)cc2)CC1 | cell-free assay |  |  | 0.5 µM | remaining signal | 102%
Cn1cc(-c2cccc(N3CCc4c(sc5c4CC(C)(C)C5)C3=O)c2CO)cc(Nc2ccncn2)c1=O | enzyme activity | inhibitor |  | 1 µM | inhibition | -11%
C#Cc1n[nH]c2c(-c3cn(C(C)c4ccccn4)c(=O)[nH]c3=O)cc(F)cc12 (stereo not drawn) | enzyme activity | inhibitor |  | 1 µM | inhibition | 0%
